Data taken from article PMC11522000 (Nature Microbiology, 2024).
Entries after “also recorded” stand apart in the source; their conditions may differ.

Legend:
Plasma protein binding = format: in vitro ADME; conditions: dog
CYP3A4 = CYP3A4 (Homo sapiens, UniProt P08684); assay: CYP3A4 time-dependent inhibition; format: in vitro ADME
[1] = 2 weeks GLP dog toxicology study with toxicokinetics; format: in vivo; conditions: for AUC(0-t): AUC0-8, dog
human PXR = assay: PXR reporter gene assay; format: in vitro ADME
Method in brief: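 CYP3A4 transactivation was measured in the human hepatoma line DPX-2, which overexpresses human PXR and carries a CYP3A4 promoter-luciferase reporter.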

[2] = Liver microsomes metabolic stability; format: in vitro ADME; conditions: human
Method in brief: (§1)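 Test compound was incubated with liver microsomes or hepatocytes of each species, and parent depletion was quantified by LC-MS/MS. From this, in vitro half-life and intrinsic clearance were derived, along with predicted metabolic clearance and hepatic extraction ratio.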

ATM = ATM (Homo sapiens, UniProt Q13315); assay: Kinase assay panel; format: biochemical
hERG = hERG (Homo sapiens, UniProt Q12809); assay: hERG binding assay
Method in brief: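 Binding was measured in hERG-expressing HEK293 cells. Concentration-response curves were typically 6-point, spanning 0.37 to 30.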

CYP2D6 = CYP2D6 (Homo sapiens, UniProt P10635); assay: CYP450 reversible inhibition; format: in vitro ADME
C. parvum [3] = assay: Host cell invasion assay; format: cell-based, Cryptosporidium parvum; conditions: HCT-8, 3 h; EDI048 and KDU731 20 µM, wiskostatin 11.3 µM
Method in brief: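 HCT-8 monolayers were 95–100% confluent. Compounds were added at twice the final concentration 1 h before infection with 50,000 primed oocysts per well. Plates were kept 3 h at 37 °C, 5% CO2, then washed with PBS-0.1% Tween 20, fixed in 4% PFA for 15 min at room temperature, permeabilized with 0.25% Triton X-100 and blocked in 4% BSA. Vacuoles were stained with fluorescein-VVL and nuclei with Hoechst, then imaged.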

Plasma stability = format: in vitro ADME; conditions: mouse
Method in brief: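 Test compound was added to plasma and incubated at 37 °C in a shaking water bath, with samples taken at sequential timepoints. Samples were quenched with ice-cold acetonitrile and analysed by LC-MS/MS, and half-life was calculated from the depletion rate.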

[4] = Hepatocytes metabolic stability; format: in vitro ADME; conditions: human
Method in brief: as §1

HepG2 = assay: Cytotoxicity assay; format: cell-based, human
C. parvum [5] = assay: Cytopathic effect; format: cell-based, Cryptosporidium parvum; conditions: for EC50: read-out: Cp CPE EC50, C. parvum, HCT-8, 48 h
Method in brief: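 HCT-8 cells were grown at 37 °C, 5% CO2 in RPMI-1640 with 10% heat-inactivated FBS. Oocysts were excysted in 10 mM HCl/HBSS for 10 min at 37 °C, then in 2 mM sodium taurocholate in L-15/UltraCULTURE medium for 5 min. Infected cells were seeded onto pre-spotted compound (10-point, 3-fold dilution; DMSO and reference-inhibitor controls) and incubated 48 h. Cells were then lysed for a viability read-out, and concentration-response curves were fitted.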

CpPI(4)K = target: T1, CpPI(4)K (Cryptosporidium parvum, UniProt Q5CVD3); assay: PI; format: biochemical, C. parvum; conditions: CpPI(4)K IC50, 3 μM ATP
T1 sequence (Q5CVD3 1-1114): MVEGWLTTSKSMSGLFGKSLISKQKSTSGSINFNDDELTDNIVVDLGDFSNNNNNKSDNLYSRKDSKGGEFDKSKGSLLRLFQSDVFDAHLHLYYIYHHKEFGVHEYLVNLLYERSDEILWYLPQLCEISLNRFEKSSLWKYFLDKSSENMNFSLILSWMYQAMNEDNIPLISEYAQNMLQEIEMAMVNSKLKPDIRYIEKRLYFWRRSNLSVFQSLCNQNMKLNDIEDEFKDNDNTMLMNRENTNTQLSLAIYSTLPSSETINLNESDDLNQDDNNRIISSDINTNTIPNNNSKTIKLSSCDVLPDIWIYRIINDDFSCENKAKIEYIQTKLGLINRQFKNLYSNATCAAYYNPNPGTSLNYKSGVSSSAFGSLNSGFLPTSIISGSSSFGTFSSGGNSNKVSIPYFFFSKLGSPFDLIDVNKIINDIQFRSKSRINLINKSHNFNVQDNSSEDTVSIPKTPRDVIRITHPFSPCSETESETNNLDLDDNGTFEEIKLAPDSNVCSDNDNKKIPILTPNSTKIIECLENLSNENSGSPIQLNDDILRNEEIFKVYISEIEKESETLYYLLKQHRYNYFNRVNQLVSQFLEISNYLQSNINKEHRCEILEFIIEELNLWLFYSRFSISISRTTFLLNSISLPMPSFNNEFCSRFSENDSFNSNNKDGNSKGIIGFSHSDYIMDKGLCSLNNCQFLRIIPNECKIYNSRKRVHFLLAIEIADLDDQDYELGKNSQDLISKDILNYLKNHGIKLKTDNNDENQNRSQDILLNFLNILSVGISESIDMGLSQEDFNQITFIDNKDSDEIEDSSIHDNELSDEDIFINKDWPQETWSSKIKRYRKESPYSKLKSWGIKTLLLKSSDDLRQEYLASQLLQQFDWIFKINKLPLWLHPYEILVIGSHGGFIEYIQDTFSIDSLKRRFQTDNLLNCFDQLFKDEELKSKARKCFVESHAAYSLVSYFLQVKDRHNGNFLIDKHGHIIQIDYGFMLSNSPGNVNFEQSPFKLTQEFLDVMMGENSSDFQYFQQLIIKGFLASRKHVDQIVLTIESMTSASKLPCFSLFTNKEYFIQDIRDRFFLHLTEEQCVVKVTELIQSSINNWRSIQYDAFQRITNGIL
Method in brief: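 Enzyme was pre-incubated with compound for 5 min at room temperature. The reaction was started with substrate mix at twice final strength (PI, ATP, Tris-HCl pH 7.5, DTT, 0.05% Triton X-100, MnCl2) and run 50 min at room temperature. ADP was measured by ADP-Glo luminescence. IC50s came from in-plate duplicate 10-point 3-fold dilutions, with DMSO and reference-inhibitor controls. The C. parvum enzymes (wild type and mutants) were full-length proteins expressed from baculovirus in Sf21 cells.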

[6] = MDCK Low Efflux permeability; format: in vitro ADME; conditions: dog

Chain of CYP3A4 (P08684 whole entry): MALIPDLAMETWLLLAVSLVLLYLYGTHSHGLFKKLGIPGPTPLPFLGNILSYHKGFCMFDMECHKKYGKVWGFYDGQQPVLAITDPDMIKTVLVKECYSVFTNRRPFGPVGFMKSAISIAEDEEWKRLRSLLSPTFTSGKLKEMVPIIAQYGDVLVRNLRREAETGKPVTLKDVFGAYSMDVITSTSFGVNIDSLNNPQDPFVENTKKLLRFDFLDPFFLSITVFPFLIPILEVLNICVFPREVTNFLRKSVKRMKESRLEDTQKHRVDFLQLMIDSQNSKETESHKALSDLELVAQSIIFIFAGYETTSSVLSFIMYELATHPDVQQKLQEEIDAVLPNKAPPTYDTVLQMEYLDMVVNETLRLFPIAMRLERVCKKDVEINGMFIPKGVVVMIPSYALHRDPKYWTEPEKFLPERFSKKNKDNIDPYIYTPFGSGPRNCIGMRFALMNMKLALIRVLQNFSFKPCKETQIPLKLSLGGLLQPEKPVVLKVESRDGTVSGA
Chain of ATM (Q13315 whole entry): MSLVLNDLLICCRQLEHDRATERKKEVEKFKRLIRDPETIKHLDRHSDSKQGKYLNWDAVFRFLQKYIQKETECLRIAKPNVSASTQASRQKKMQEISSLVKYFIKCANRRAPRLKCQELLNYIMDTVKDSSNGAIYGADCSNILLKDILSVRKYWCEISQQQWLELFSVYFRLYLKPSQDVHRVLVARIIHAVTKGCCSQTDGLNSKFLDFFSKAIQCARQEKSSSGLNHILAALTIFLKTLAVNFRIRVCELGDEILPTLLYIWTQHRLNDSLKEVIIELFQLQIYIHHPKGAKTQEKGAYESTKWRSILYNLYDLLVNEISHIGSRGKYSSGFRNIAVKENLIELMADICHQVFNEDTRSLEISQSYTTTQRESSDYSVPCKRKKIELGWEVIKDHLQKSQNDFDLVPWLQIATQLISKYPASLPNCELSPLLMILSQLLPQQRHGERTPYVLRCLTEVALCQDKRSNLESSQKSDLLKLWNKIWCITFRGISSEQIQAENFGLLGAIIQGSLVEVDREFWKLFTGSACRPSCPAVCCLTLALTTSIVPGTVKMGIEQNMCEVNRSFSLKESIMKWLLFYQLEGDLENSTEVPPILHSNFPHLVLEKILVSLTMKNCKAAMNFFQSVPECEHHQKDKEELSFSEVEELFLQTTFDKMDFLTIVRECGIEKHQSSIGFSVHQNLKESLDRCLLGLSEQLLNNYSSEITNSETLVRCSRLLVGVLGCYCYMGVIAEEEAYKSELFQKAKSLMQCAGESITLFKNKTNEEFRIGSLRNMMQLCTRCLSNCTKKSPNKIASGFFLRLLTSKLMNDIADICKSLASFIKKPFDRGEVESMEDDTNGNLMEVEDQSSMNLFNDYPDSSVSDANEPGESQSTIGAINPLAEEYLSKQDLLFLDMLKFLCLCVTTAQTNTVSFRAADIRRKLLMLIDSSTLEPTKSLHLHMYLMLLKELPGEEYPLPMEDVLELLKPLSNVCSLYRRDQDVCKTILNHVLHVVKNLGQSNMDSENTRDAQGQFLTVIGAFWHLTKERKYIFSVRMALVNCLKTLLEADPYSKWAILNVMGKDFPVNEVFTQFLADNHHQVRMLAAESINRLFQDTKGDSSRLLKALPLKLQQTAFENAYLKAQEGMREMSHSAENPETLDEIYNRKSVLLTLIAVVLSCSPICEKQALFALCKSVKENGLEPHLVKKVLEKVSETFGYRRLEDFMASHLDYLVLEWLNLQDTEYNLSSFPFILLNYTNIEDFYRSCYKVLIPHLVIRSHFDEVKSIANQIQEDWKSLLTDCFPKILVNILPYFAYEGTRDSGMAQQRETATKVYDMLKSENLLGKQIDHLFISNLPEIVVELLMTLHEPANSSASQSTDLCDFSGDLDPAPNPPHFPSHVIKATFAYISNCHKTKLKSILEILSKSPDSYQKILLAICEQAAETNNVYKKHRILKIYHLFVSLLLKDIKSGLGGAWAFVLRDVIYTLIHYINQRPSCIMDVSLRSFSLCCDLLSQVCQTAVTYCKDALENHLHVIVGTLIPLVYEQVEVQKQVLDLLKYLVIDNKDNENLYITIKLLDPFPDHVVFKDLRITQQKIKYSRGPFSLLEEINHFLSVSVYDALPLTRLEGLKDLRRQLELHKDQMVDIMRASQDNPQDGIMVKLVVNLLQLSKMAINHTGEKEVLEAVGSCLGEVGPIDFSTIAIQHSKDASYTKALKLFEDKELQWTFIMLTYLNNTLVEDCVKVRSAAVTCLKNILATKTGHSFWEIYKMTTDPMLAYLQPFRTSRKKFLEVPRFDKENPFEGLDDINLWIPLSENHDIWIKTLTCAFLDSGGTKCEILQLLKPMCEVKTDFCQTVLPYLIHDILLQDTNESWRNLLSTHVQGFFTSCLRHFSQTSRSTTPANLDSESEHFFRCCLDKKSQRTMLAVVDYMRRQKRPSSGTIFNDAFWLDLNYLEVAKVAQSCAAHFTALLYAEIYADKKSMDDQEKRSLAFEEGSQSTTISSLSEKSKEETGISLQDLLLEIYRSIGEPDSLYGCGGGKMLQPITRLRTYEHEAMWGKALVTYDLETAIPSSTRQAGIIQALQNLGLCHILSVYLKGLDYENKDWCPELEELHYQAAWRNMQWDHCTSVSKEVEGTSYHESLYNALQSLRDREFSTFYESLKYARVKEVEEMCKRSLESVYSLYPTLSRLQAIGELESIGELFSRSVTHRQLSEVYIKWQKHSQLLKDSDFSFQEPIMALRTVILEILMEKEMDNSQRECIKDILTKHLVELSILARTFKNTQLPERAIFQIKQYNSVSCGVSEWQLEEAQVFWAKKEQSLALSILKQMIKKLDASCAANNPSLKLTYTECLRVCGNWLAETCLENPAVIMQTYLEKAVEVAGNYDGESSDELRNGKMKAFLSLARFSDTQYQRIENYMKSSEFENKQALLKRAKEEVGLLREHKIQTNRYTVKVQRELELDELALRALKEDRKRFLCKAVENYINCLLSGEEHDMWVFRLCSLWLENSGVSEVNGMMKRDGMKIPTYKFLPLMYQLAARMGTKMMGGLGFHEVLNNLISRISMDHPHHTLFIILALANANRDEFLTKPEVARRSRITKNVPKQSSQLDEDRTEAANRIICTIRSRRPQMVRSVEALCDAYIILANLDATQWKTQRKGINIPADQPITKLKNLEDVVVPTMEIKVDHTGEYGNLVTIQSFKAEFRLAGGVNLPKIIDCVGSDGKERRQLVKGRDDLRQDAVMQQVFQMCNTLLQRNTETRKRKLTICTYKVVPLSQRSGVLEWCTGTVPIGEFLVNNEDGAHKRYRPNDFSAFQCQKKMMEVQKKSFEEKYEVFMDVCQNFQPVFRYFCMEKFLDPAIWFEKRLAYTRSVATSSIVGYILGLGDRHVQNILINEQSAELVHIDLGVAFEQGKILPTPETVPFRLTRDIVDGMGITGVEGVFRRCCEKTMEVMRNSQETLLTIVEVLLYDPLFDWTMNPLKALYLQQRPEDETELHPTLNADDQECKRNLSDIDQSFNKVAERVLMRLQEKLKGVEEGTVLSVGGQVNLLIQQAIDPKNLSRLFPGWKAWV
Chain of CYP2D6 (P10635 whole entry): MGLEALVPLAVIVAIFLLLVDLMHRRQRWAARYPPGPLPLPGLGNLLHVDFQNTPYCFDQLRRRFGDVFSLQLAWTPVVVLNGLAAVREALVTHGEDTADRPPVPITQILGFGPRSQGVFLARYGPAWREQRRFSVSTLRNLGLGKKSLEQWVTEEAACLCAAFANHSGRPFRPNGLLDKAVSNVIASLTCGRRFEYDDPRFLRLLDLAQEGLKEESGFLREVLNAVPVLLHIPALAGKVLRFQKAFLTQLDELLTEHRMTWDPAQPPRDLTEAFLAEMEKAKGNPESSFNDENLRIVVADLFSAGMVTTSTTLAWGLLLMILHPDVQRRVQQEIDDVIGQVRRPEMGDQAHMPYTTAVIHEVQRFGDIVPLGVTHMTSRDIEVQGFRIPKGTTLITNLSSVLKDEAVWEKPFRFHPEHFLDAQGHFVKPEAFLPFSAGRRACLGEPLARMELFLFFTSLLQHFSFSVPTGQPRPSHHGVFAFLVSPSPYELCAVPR

With `CNC(=O)c1ccc(-c2cnn3ccc(C(=O)N(C)c4ccc(Cl)c(C(=O)OC)c4)cc23)cc1` [EDI048, methyl 2-chloro-5-(N-methyl-3-(4-(methylcarbamoyl)phenyl)pyrazolo[1,5-a]pyridine-5-carboxamido)benzoate] the fraction unbound (Plasma protein binding; plasma) was 0.061, the “Time dependent inhibition 3A4” value (CYP3A4) was “Weak positive” and the KI (inactivation) (CYP3A4; human) was 2.1 µM. For the same molecule, the NOAEL at 14 days ([1]; both, beagle, dog, in vivo, po) was 1000 mg/kg/day, the Tmax ([1]; both, beagle, dog, plasma, oral, dog toxicity study) was ≤ 75 min and the AUC(0-t) ([1]; both, beagle, dog, plasma, po, 1000 mg/kg/day, EDI048 1000 mg/kg/day, day 1) was 459 ng·h/mL. It also gave an AUC(0-t) ([1]; both, beagle, dog, plasma, po, 1000 mg/kg/day, EDI048 1000 mg/kg/day, day 14) of 634 ng·h/mL, a Cmax ([1]; both, beagle, dog, plasma, po, 1000 mg/kg/day, Cmax, dog, EDI048 1000 mg/kg/day, day 14) of 169 ng/mL and a Tmax ([1]; both, beagle, dog, plasma, po, 1000 mg/kg/day, dog, EDI048 1000 mg/kg/day, day 1) of 57 min. For the same molecule, the Tmax ([1]; both, beagle, dog, plasma, po, 1000 mg/kg/day, dog, EDI048 1000 mg/kg/day, day 14) was 45 min, the “cardiovascular findings in dogs” value ([1]; up to 1000 mg/kg/day) was “no EDI048-related cardiovascular findings” and the “induction of human pregnane X receptor” value (human PXR) was “did not induce human pregnane X receptor”. For the same molecule, the “Microsomal ER” value [2] was 92%, the microsomal CLint ([2]; liver microsomes) was 222 µL/min/mg and the IC50 (ATM) was 0.445 µM. For the same molecule, the “selectivity ATM over CpPI(4)K inhibition” value (ATM) was > 100 fold, the IC50 (hERG) was > 30 µM and the IC50 (CYP2D6) was > 25 µM. For the same molecule, the sporozoite invasion (C. parvum [3]) was “inactive; also recorded: does not affect sporozoite invasion”, the half-life (Plasma stability; Plasma T1/2, mouse plasma) was 15.3 min and the half-life (Plasma stability; Plasma T1/2, rodent plasma) was 12 to 15 min. For the same molecule, the half-life ([4]; hepatocytes) was < 3 min, the hepatocyte CLint ([4]; hepatocytes) was > 231 µL/min/1e6 cells and the “SI (selectivity index) HepG2 CC50 / C. parvum EC50 ratio” value (HepG2) was > 100. The selectivity ratio at 96 h (HepG2; human, HepG2 cells (ATCC CRL-10741)) was > 500, the CC50 (HepG2; read-out: HepG2 CC50, 96 h) was 28.1 µM and the EC50 (C. parvum [5]) was 0.05 µM. The IC50 (CpPI(4)K) was 0.004 ± 0.002 µM and the Papp A→B [6] was 9.71 ×10⁻⁶ cm/s.

In the case of `CN(C(=O)c1ccn2ncc(-c3ccc(C(N)=O)cc3)c2c1)c1ccc(C#N)cn1` [KDU731, 3–(4-carbamoylphenyl)-N-(5-cyanopyridin-2-yl)-N-methylpyrazolo [1,5-a]pyridine-5-carboxamide, reference compound], the “% Plasma protein binding” value (Plasma protein binding) is reported as 70.8%, the “Time dependent inhibition 3A4” value (CYP3A4) is reported as “Negative” and the “Microsomal ER” value [2] is reported as 39%. For the same molecule, the “microsomal CLint” value [2] was 13 µL/min/mg, the IC50 (hERG) was > 30 µM and the IC50 (CYP2D6) was > 50 µM. The sporozoite invasion (C. parvum [3]) was “inactive”, the half-life (Plasma stability) was 85.2 min and the “Hepatocytes ER” value [4] was 60%. For the same molecule, the Hepatocytes clearance [4] was 12 μl/min/million cells, the half-life ([4]; hepatocytes) was 57.9 min and the “SI (selectivity index) HepG2 CC50 / C. parvum EC50 ratio” value (HepG2) was > 100. For the same molecule, the EC90 (C. parvum [5]; Cryptosporidium parvum, HCT-8, read-out: approximate C. parvum CPE assay EC90) was ~0.5 µM, the EC50 (C. parvum [5]) was 0.1 µM and the IC50 (CpPI(4)K) was 0.017 ± 0.008 µM. The Papp A→B [6] was 12.1 ×10⁻⁶ cm/s.
